Results as given in the RNAGym collection of RNA variant scans (doi:10.1126/science.aae0568).
This sample holds only a part of the variants without activity.

B1: tRNA (parent)
chain: GUUCCGUUGGCGUAAUGGUAACGCGUCUCCCUCCUAAGGAGAAGACUGCGGGUUCGAGUCCCGUACGGAACG

Variants of: B1
Assay: yeast fitness relative to wild type (ratio to wild type); higher = fitter; tRNA-Arg(CCU), competitive growth, 37 C, YPD
How it was run: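 The tRNA-Arg(CCU) gene variants were made by chemical synthesis with a 3% per-site mutation rate at 69 sites and inserted at the native genomic locus of Saccharomyces cerevisiae. After pooling, the strains were competed in YPD at 37°C for 24 hours in six parallel replicates. Gene amplicons from the start population and each end population were read by 100-nucleotide paired-end sequencing, and Darwinian fitness relative to wild type was taken from genotype frequency changes. Genotypes needed ≥ 100 starting reads, and estimates < 0.5 were set to 0.5.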

Row | Variant | yeast fitness
1 | GUACACUUGGCGUAGAGGUAACGCGGCUCCCUCCUAAGGAGAAGACUGCGGGUUCGAGUGUCGUACGGAACG [U3A C5A G6C A15G U16A U26G C60G C61U] | 0.514
2 | GUACCGUUGGAGUAAUGGUAACGCGUCUCCCUUCUAAGGAGAAGACUGCGGGUUCGAGUCCCGUACGGAACG [U3A C11A C33U] | 0.502
3 | GUACUGUUGGCGUAAUGGUAACGCGUCUCCCUGCUAAGGAGAAGACUGCGGGUUCGAGUCCCGUACGGAACG [U3A C5U C33G] | 0.639
4 | GUACCGUUGGCGUAAUGGUAACGCGUCUCCCUCCUUGGGAGAAGACUGCGGGUUCGAGUCCCGUACGGAACG [U3A A36U A37G] | ≤ 0.5
5 | GGUCCGCUGGCGUAAUGCUAACGCGUCUCCCUCCUAAGGAGUAGACUGGGGGUUCGAGUCCCGUACGGAACG [U2G U7C G18C A42U C49G] | ≤ 0.5
6 | GUACCGUUGGCGUAAUGGUAACGCGUCUCCCUCCUAAGGGGGAGACUGCGGGUUCGCGUCCCGUAUGGAACG [U3A A40G A42G A57C C66U] | ≤ 0.5
7 | GUACCGUUGGAGUAAUGGUGACGCGUCUCCCUCCUAAGAAGAAGACUGCGAGAUCGAGUCCCCUACGGAACG [U3A C11A A20G G39A G51A U53A G63C] | ≤ 0.5
8 | GUACGGUUGGCGUAAUGGUAACGCGUCUCCCUCCUAAGGAGAAGACUGCGGGUUCUAGUCCCGUACGGAACG [U3A C5G G56U] | ≤ 0.5
9 | GGUCCGUUGGCGAAAUGGUAACGCGUCUCCCUCCUAAGGAGAAGACUGCGGGUUCGAGUCCCGUACGGAACG [U2G U13A] | 0.822
10 | GUACAGUGGACGUAAUGGUAACGCGUCUCCUUCCUAAGGAGAAGACCGCGGGUUCGAGUCCCGUACGGAACG [U3A C5A U8G G10A C31U U47C] | 0.632
11 | GUACCGUUGGCGUCAUGGUCACGCGUCUCCCUCCUAAGGAGAAGACUGCGGGUUCGAGUCCCGAACGGAACG [U3A A14C A20C U64A] | ≤ 0.5
12 | GGUCCGUUGGCGUAAUGGAAGCGCGUCUCCCUCCUAAGCAGAAGACUGCGGGUUCGAGUGCCGUACCGAACG [U2G U19A A21G G39C C60G G67C] | ≤ 0.5
13 | GUACCGUUGGCGUAAUGGUAACGCGUCUCCCUCCUUAGGAGAGGACUGCGGCUUCGAGUCCCGUACGGAACG [U3A A36U A43G G52C] | ≤ 0.5
14 | GUACACUUGGCGUAAUGGUAACGCGUCUCCCUCCUACGGAGAAGUCUGCGGGUUCGAGUCCCGUACGCAACG [U3A C5A G6C A37C A45U G68C] | ≤ 0.5
15 | GUACCGUUGGCGUAAUGGUAACGCGUCUCCCUCCUAAGGAGAAGACUGCGGGUUCGAGUCCCGUCCGGAACG [U3A A65C] | 0.879
16 | GUACCGUUGGCGUAAUGGUAACGCGUCUCCCUCCUGAGGAGAAGACUGCGGGUUCGAGUCCCGUACGAACCG [U3A A36G G68A A70C] | 0.566
17 | GUACAGUUGGCGUAAUGGUAACACGUCUCCCUCCUAAGGAGAAGACUGCGGGUUCGAGUCCCGUACGUAACG [U3A C5A G23A G68U] | 0.816
18 | GGUCCGGUGGCGUAACGGUAACGUGUCUCCCUCUUAAGGAGAAGACUGCAGGUCCGAGUCCCGUUCGGAACG [U2G U7G U16C C24U C34U G50A U54C A65U] | ≤ 0.5
19 | GUAUCGUUGGCGUAAUGGUAACGCGUCUCCCUCCUAAGGAGAAGACUUCGGGUUCGAGUCCCGUACGGAACG [U3A C4U G48U] | ≤ 0.5

Row | Variant | yeast fitness
20 | GUAUCGUUGGCGUAAUGGUAACGCGUCUCCCUGGUAAGGAGAAGACUGCGGGUACGAGUCCCGUACGGAACG [U3A C4U C33G C34G U54A] | ≤ 0.5
21 | GUACUGUUGGCGUAAUGGUAACGCGUCUCCAUCCUAAGGAGAAGCGUGCGGCUUCGAGUCCCGUACGGAACG [U3A C5U C31A A45C C46G G52C] | ≤ 0.5
22 | GUAUCGUUGGCGUAAUGGUAACGCGUCUCCCCCCUAAGGAGAAGACUGCGGGUUCGAGUCCCGCACGGAACG [U3A C4U U32C U64C] | 0.877
23 | GUACAGUUGGCGUAAUGGUAACGCGUCUCCCUCCUAAGGAGAAGCCUGCCGGUUCGAGUCCCGCACGGAACG [U3A C5A A45C G50C U64C] | 0.54
24 | GUACCGUUGGCGUUAUGGUAACGCGUCUCCCUCCUAAGGAGAAGACUGCGGGUUCGAGUGUGGUUCGGAACG [U3A A14U C60G C61U C62G A65U] | ≤ 0.5
25 | GGUCCGUUGGCGUAAUGGAAGCGCGUCUCCCUCCUAAGGAGCAGACUCAGGGUUCGAGUCCCGUACGGAACG [U2G U19A A21G A42C G48C C49A] | ≤ 0.5
26 | GUACCGUUGGCGUACUGGUAACGCGUCUCCCUCCUAAGGAGAAAACUGCGGGUUCGUGUCCCGUACGGAACG [U3A A15C G44A A57U] | ≤ 0.5
27 | GUACCGUUGGCGUAAUGGUAACGCGUCUCCCUCCUAAGGAGAAGACUGCGGGUUCGAGUCCCGUGCGAAUCG [U3A A65G G68A A70U] | 0.556
28 | GUAGCGUUAGGGUAAUGGUAACGCGUCUCCCUCCUAAGGAGAAGACUGCGGGUUCGAGUCCCGUACGGAACG [U3A C4G G9A C11G] | ≤ 0.5
29 | GUACAGUUGGCGUAAUGGUAACGCGUCUCCCUCCUAAGGAGAAGCCUGCCGGUUCGAGUCUCGUACGAAACG [U3A C5A A45C G50C C61U G68A] | ≤ 0.5
30 | GUACCGUUGGCGUGAUGGUAACGCGUCUCCCUCCUAAGGAGAAGAGUGCGGGUUCGAGUCCCGUACGGAACG [U3A A14G C46G] | 0.62
31 | GUAUCGUUGGCGUAAUGGUAACGCGUCUCCCUGGUAAGGAGAAGACUGCGGGUUCGUGUCCCGUACGGAACG [U3A C4U C33G C34G A57U] | 0.63
32 | GUACCGUUGGCGUGAUGGUAACGCGUCUCCCUCCUAAGGAGAAGACUGCGGGUUCGAGUCCCGUACGGAACG [U3A A14G] | 0.934
33 | GGUCCGUUGGCGUAAUGGUAACGCGUCUCCCCGCUAAGGAGAAGACUGCGGGUUCGAGUCCUGUACGGAACG [U2G U32C C33G C62U] | 0.535
34 | GUACCGUUGGCGUAAUGGUGACGCGUCUUCCUCCUAAGGAGAAGACUCCGGGUUCGAGUCCCGUACGGAACG [U3A A20G C29U G48C] | ≤ 0.5
35 | GGUCCGUUGGCGUAAGGGUAACGCGUAUCCCUCCUCAGGAGAAGACUGCGAGUUCGAGUCCCGUACGGAACG [U2G U16G C27A A36C G51A] | 0.536
36 | GUAGCGUAGGCGUAAUGGUAACGGGUCUCCCUCCUAAGGAGAAGACUGCGGGCUCGAAUCCCGUACGGAACG [U3A C4G U8A C24G U53C G58A] | ≤ 0.5
37 | GUACCGUUGGCGUAAUGGUAACGCGUCUCCCUCCUAAGGAGAAGACUGCGGGUUCGUGUCCCGUCCGGCACG [U3A A57U A65C A69C] | 0.593
